Calls of active or inactive are those of the source. No cut-off for these calls is given here.
What was measured:
HCT-116 [1] = assay: Inhibition of epithelial mesenchymal transition in human HCT-116 cells assessed as effect on vimentin protein expression at 0.5 uM incubated for 48 hrs by Western blot analysis; format: functional, cell-based
HCT-116 [2] = assay: Induction of morphological changes in human HCT-116 cells assessed as massive vacuolization at 0.5 uM incubated for 48 hrs by scanning electron microscopic analysis; format: functional, cell-based
Method in brief: (§1)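 HCT116 on coverslips, treated 48 h at 0.5 µM. Coverslips rinsed in PBS pH 7.4, fixed in 4% glutaraldehyde for 30 min at 4 °C, then imaged by scanning electron microscopy at 5000X and 20000X.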

HCT-116 [3] = assay: Induction of morphological changes in human HCT-116 cells assessed as tunneling nanotubes formation at 0.5 uM incubated for 48 hrs by scanning electron microscopic analysis; format: functional, cell-based; method in brief: as §1
HCT-116 [4] = assay: Induction of apoptosis in human HCT-116 cells assessed as chromatin condensation at 0.5 uM incubated for 48 hrs by Hoechst 33342 staining based analysis; format: functional, cell-based
Method in brief: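 HCT116 on coverslips at 5×10^4 cells/well, treated 48 h at 0.5 µM after 24 h attachment. PBS-washed, stained 10 min with Hoechst 33342 (final 1 µg/ml). Nuclei inspected at once by fluorescence microscopy at 640X for chromatin condensation and nuclear fragmentation.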

HCT-116 [5] = assay: Induction of cell death in human HCT-116 cells assessed as increase in orange fluorescence at 0.5 uM incubated for 48 hrs by acridine orange and ethidium bromide staining based fluorescence microscopic analysis; format: functional
Method in brief: (§2)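 HCT116 on coverslips (5×10^4 cells/well), 24 h attachment, then exposed 48 h to 0.5 µM. PBS-washed and stained a few minutes with a 1:1 mix of acridine orange (100 µg/mL) and ethidium bromide (100 µg/mL). Viewed at once by fluorescence microscopy at 640X, scoring green vs orange nuclei and punctate cytoplasmic staining.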

HCT-116 [6] = assay: Induction of cell death in human HCT-116 cells assessed as chromatin condensation at 0.5 uM incubated for 48 hrs by acridine orange and ethidium bromide staining based fluorescence microscopic analysis; format: functional; method in brief: as §2
HCT-116 [7] = assay: Induction of cell death in human HCT-116 cells assessed as appearance of acidic vesicular organelles by measuring bright punctate dots in cytoplasm at 0.5 uM incubated for 48 hrs by acridine orange and ethidium bromide staining based fluorescence microscopic analysis; format: functional; method in brief: as §2
HCT-116 [8] = assay: Induction of morphological changes in human HCT-116 cells assessed as appearance of long and thin filopodia at 0.5 uM incubated for 48 hrs by scanning electron microscopic analysis; format: functional, cell-based; method in brief: as §1
HCT-116 [9] = assay: Induction of intracellular ROS generation in human HCT-116 cells at IC50 by DCFH-DA staining based analysis; format: functional, cell-based; settings: time 24-48 hrs, TDE = time-dependent effect
Method in brief: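 HCT116 plated at 5×10^3 cells/well, grown overnight, then exposed 24 h or 48 h at the IC50 concentration. Loaded with 10 µM DCFH-DA for 30 min at 37 °C, medium swapped for PBS. Fluorescence read at ex 488/em 525 nm, normalized to cell number from a parallel MTT assay and to untreated cells. Triplicate, mean ±SD, Student's t-test.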

HCT-116 [10] = assay: Inhibition of epithelial mesenchymal transition in human HCT-116 cells assessed as effect on E-cadherin protein expression at 0.5 uM incubated for 48 hrs by Western blot analysis; format: functional, cell-based
HCT-116 [11] = assay: Induction of morphological changes in human HCT-116 cells assessed as neuronal sprouting at 0.5 uM incubated for 48 hrs by scanning electron microscopic analysis; format: functional, cell-based; method in brief: as §1
HCT-116 [12] = assay: Induction of cell death in human HCT-116 cells assessed as appearance of neutral pH vacuoles originated from engulfment of extracellular fluid at 0.5 uM incubated for 48 hrs by acridine orange and ethidium bromide staining based fluorescence microscopic analysis; format: functional; method in brief: as §2
HCT-116 [13] = assay: Induction of morphological changes in human HCT-116 cells assessed as appearance of flattened cells at 0.5 uM incubated for 48 hrs by inverted phase-contrast microscopic analysis; format: functional, cell-based
HCT-116 [14] = assay: Induction of morphological changes in human HCT-116 cells assessed as increase in number of prominent vacuoles at 0.5 uM incubated for 48 hrs by inverted phase-contrast microscopic analysis; format: functional, cell-based
MCF7 [15] = assay: Induction of morphological changes in human MCF7 cells assessed as reduction in cell clumps at 1 uM incubated for 48 hrs by inverted phase-contrast microscopic analysis; format: functional, cell-based
[16] = Cytotoxicity against hTERT-RPE1 cells assessed as inhibition of cell proliferation incubated for 48 hrs by MTT assay; format: toxicity, cell-based, TERT-RPE1; settings: human
Method in brief: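 Cells kept in DMEM with 10% heat-inactivated FBS, penicillin/streptomycin, 37 °C, 5% CO2. Plated at 5×10^3 cells/well and left 24 h, then exposed 48 h to 80, 20, 5, 1.25, 0.31 and 0.078 µM (diluted from 5 mM DMSO stocks). MTT added for 2 h at 37 °C, formazan dissolved in DMSO, A570 read. Blank subtracted, viability taken relative to untreated cells. IC50 from a sigmoidal fit of % inhibition vs log concentration. Three experiments, each in triplicate.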

HCT-116 [17] = assay: Induction of morphological changes in human HCT-116 cells assessed as reduction in cell clumps at 0.5 uM incubated for 48 hrs by inverted phase-contrast microscopic analysis; format: functional, cell-based
HCT-116 [18] = assay: Induction of cell death in human HCT-116 cells assessed as effect on Bcl2 protein expression at 0.5 uM incubated for 48 hrs by Western blot analysis; format: functional, cell-based
HCT-116 [19] = assay: Induction of morphological changes in human HCT-116 cells assessed as development of long elongations from filamentous protrusions resembling filopodia at 0.5 uM incubated for 48 hrs by inverted phase-contrast microscopic analysis; format: functional, cell-based
HCT-116 [20] = assay: Induction of cell death in human HCT-116 cells assessed as membrane blebbing at 0.5 uM incubated for 48 hrs by acridine orange and ethidium bromide staining based fluorescence microscopic analysis; format: functional; method in brief: as §2
HCT-116 [21] = assay: Induction of morphological changes in human HCT-116 cells assessed as alteration in intercellular adhesion at 0.5 uM incubated for 48 hrs by scanning electron microscopic analysis; format: functional, cell-based; method in brief: as §1
HCT-116 [22] = assay: Induction of morphological changes in human HCT-116 cells assessed as appearance of flattened cells at 0.5 uM incubated for 48 hrs by scanning electron microscopic analysis; format: functional, cell-based; method in brief: as §1
MCF7 [23] = assay: Induction of morphological changes in human MCF7 cells assessed as appearance of filamentous protrusions at 1 uM incubated for 48 hrs by inverted phase-contrast microscopic analysis; format: functional, cell-based
HCT-116 [24] = assay: Induction of morphological changes in human HCT-116 cells assessed as appearance of actin rich long elongations at 0.5 uM incubated for 48 hrs by rhodamine-phalloidin staining based fluorescence microscopic analysis; format: functional, cell-based
Method in brief: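 HCT116 on coverslips, treated 48 h at 0.5 µM. Fixed in cold methanol 15 min, permeabilized 15 min in 0.1% Triton X-100/PBS. Stained with 0.165 µM rhodamine-phalloidin for 40 min in the dark at room temperature. Imaged at 640X.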

HCT-116 [25] = assay: Induction of autophagy in human HCT-116 cells assessed as effect on Beclin-1 protein expression at 0.5 uM incubated for 48 hrs by Western blot analysis; format: functional, cell-based
HCT-116 [26] = assay: Induction of autophagy in human HCT-116 cells assessed as effect on Atg-7 protein expression at 0.5 uM incubated for 48 hrs by Western blot analysis; format: functional, cell-based

Row | SMILES | inhibition (HCT-116 [1]) | Activity (HCT-116 [2]) | Activity (HCT-116 [3]) | Activity (HCT-116 [4]) | Activity (HCT-116 [5]) | Activity (HCT-116 [6]) | Activity (HCT-116 [7]) | Activity (HCT-116 [8]) | Activity (HCT-116 [9]) | inhibition (HCT-116 [10]) | Activity (HCT-116 [11]) | Activity (HCT-116 [12]) | Activity (HCT-116 [13]) | Activity (HCT-116 [14]) | Activity (MCF7 [15]) | IC50 at 48 h [16] [µM] | Activity (HCT-116 [17]) | Activity (HCT-116 [18]) | Activity (HCT-116 [19]) | Activity (HCT-116 [20]) | further results
1 | O=C(c1cc(Br)cc(Br)c1O)c1[nH]c(Br)c(Br)c1Br | inactive | Active | Active | inactive | Active | inactive | Active | Active | Tde | inactive | Active | Active | Active | Active | Active | 57.7 | Active | Active | Active | Active | Activity (HCT-116 [21]): Active; Activity (HCT-116 [22]): Active; Activity (MCF7 [23]): Active; Activity (HCT-116 [24]): Active
2 | O=C(c1cc(Br)ccc1O)c1[nH]c(Br)c(Cl)c1Br | inactive | Active | Active | inactive | Active | inactive | Active | Active | Tde | inactive | Active | Active | Active | Active | Active | 86.6 | Active | Active | Active | Active | Activity (HCT-116 [25]): Active; Activity (HCT-116 [26]): Active; Activity (HCT-116 [21]): Active; Activity (HCT-116 [22]): Active; Activity (MCF7 [23]): Active; Activity (HCT-116 [24]): Active
3 | O=C(c1cc(Br)ccc1O)c1[nH]c(Cl)c(Br)c1Br | inactive | Active | Active | inactive | Active | inactive | Active | Active | Tde | inactive | Active | Active | Active | Active | Active | 61.5 | Active | Active | Active | Active | Activity (HCT-116 [25]): Active; Activity (HCT-116 [26]): Active; Activity (HCT-116 [21]): Active; Activity (HCT-116 [22]): Active; Activity (MCF7 [23]): Active; Activity (HCT-116 [24]): Active
4 | O=C(c1cc(Br)ccc1O)c1[nH]c(Br)c(Br)c1Br | inactive | Active | Active | inactive | Active | inactive | Active | Active | Tde | inactive | Active | Active | Active | Active | Active | 62.8 | Active | Active | Active | Active | Activity (HCT-116 [25]): Active; Activity (HCT-116 [26]): Active; Activity (HCT-116 [21]): Active; Activity (HCT-116 [22]): Active; Activity (MCF7 [23]): Active; Activity (HCT-116 [24]): Active
5 | O=C(c1cc(Br)ccc1O)c1[nH]c(Cl)c(Cl)c1Br | inactive | Active | Active | inactive | Active | inactive | Active | Active | Tde | inactive | Active | Active | Active | Active | Active | 175 | Active | Active | Active | Active | Activity (HCT-116 [25]): Active; Activity (HCT-116 [26]): Active; Activity (HCT-116 [21]): Active; Activity (HCT-116 [22]): Active; Activity (MCF7 [23]): Active; Activity (HCT-116 [24]): Active

Source: ChEMBL document CHEMBL5360579, “Exploring the anticancer activity and the mechanism of action of pyrrolomycins F obtained by microwave-assisted total synthesis” (Eur J Med Chem, 2023)
